Type in all cases: functional
The nature of assay [1]: In vitro antibacterial activity against Gram (-) bacteria. The gist of the method:
(§1)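 Value is the geometric mean of MICs over a panel: 14 Gram (–) or 13 Gram (+) strains. MICs came from NCCLS agar dilution in Mueller Hinton medium (10% horse blood added for S. pneumoniae), with twofold dilutions from 128 to 0.002 μg/mL. Inoculum was about 10^4 organisms, at 37 °C for 18 h; endpoint was no visible growth.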

A short description of assay [2]: Tested for in vitro antibacterial activity against Gram (+) bacteria. Put shortly:
as §1

Another assay relates to Escherichia coli. The assay can be described thus: Tested for in vitro antibacterial activity against Escherichia coli W9523. Put shortly: (§2)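 Agar dilution per NCCLS. Twofold serial dilutions (128–0.002 μg/mL) were made in Mueller Hinton medium. Plates were inoculated with about 10^4 organisms and incubated at 37 °C for 18 h. MIC was the lowest concentration giving no visible growth.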

The next assay has as its system Staphylococcus aureus. The assay can be described thus: Tested for in vitro antibacterial activity against methicillin resistant Staphylococcus aureus W9501. The gist of the method: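 Agar dilution per NCCLS standard method in Mueller Hinton medium; two-fold serial dilutions of test compound from 128 to 0.002 μg/mL. Plates inoculated with about 10^4 organisms, incubated 37 °C for 18 h. MIC read as lowest concentration giving no visible growth on the plate.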

In another assay the test system is Streptococcus pneumoniae. Kind of assay: Tested for in vitro antibacterial activity against Streptococcus pneumoniae W1466. The gist of the method:
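Agar dilution per NCCLS in Mueller Hinton medium supplemented with 10% horse blood. Twofold dilutions spanned 128–0.002 μg/mL. Inoculum was about 10^4 organisms, incubated at 37 °C for 18 h. MIC was the lowest concentration with no visible growth.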

The subject of the next assay is Pseudomonas aeruginosa. The assay can be described thus: Tested for in vitro antibacterial activity against Pseudomonas aeruginosa W348. The gist of the method: as §2

SMILES strings stand for the structures. In brackets after ≈: the same amount, converted by molar mass.

As to `Nc1cc(-n2cc(C(=O)O)c(=O)c3cc(F)c(N4CCNCC4)nc32)c(F)cc1F`, the GM-MIC worked out at 1.72 µg/mL in assay [1] and 5.81 µg/mL in assay [2].
On the same counts, the results for `Nc1c(F)ccc(-n2cc(C(=O)O)c(=O)c3cc(F)c(N4CC[C@H](N)C4)nc32)c1F` are 0.32 µg/mL and 1.61 µg/mL.
On the same counts, the results for `Nc1ccc(F)c(-n2cc(C(=O)O)c(=O)c3cc(F)c(N4CC[C@H](N)C4)nc32)c1` are 0.86 µg/mL and 1.99 µg/mL.
Consider `Nc1cc(-n2cc(C(=O)O)c(=O)c3cc(F)c(N4CC[C@H](N)C4)nc32)c(F)c(F)c1F`, for which the GM-MIC in assay [1] amounted to 1.81 µg/mL; in assay [2], 3.22 µg/mL.
Consider `Nc1cc(-n2cc(C(=O)O)c(=O)c3cc(F)c(N4CCNCC4)cc32)c(F)cc1F`, for which the GM-MIC in assay [1] worked out at 0.15 µg/mL; in assay [2], 1.05 µg/mL.
`Cc1c(N2CC(N)C2)c(F)cc2c(=O)c(C(=O)O)cn(-c3cc(N)c(F)cc3F)c12`: the GM-MIC in assay [1] was found to be 0.03 µg/mL; in assay [2], 0.09 µg/mL.
For `Nc1cc(-n2cc(C(=O)O)c(=O)c3cc(F)c(N4CC[C@H](N)C4)cc32)c(F)cc1F`, the GM-MIC in assay [1] came to 0.14 µg/mL; in assay [2] it was 0.22 µg/mL.
In the case of `Nc1cc(-n2cc(C(=O)O)c(=O)c3cc(F)c(N4CC(N)C4)cc32)c(F)cc1F`, the figures for the GM-MIC in assay [1] and in assay [2] were 0.12 µg/mL and 0.49 µg/mL, respectively.
As for `O=C(O)c1cn(C2CC2)c2cc(N3CCNCC3)c(F)cc2c1=O` [CIPROFLOXACIN], the MIC in the assay with Escherichia coli was 128 µg/mL (≈ 386 µM); against Staphylococcus aureus, 128 µg/mL (≈ 386 µM); with Streptococcus pneumoniae, 1 µg/mL (≈ 3.02 µM). Moreover, the GM-MIC in assay [1] is 0.04 µg/mL; in assay [2], 0.99 µg/mL.
Turning to `Nc1cc(-n2cc(C(=O)O)c(=O)c3cc(F)c(N4CCNCC4)c(F)c32)c(F)cc1F`, the results for the GM-MIC in assay [1] and in assay [2] were 0.39 µg/mL and 2.6 µg/mL, respectively.
Taken in the same sequence, the figures for `CNC1CN(c2c(F)cc3c(=O)c(C(=O)O)cn(-c4cc(N)c(F)cc4F)c3c2Cl)C1` were 0.04 µg/mL and 0.08 µg/mL.
For the compound `NC1CCN(c2nc3c(cc2F)c(=O)c(C(=O)O)cn3-c2ccc(F)cc2F)C1` (configuration not stated) [TOSUFLOXACIN], the GM-MIC in assay [1] is 0.12 µg/mL; in assay [2] it was 0.44 µg/mL.
As to `Nc1cc(-n2cc(C(=O)O)c(=O)c3cc(F)c(N4CC(N)C4)c(Cl)c32)c(F)cc1F`, the MIC in the assay on Escherichia coli worked out at 1 µg/mL (≈ 2.28 µM); in the assay on Staphylococcus aureus it was 1 µg/mL (≈ 2.28 µM); in the assay with Pseudomonas aeruginosa, 1 µg/mL (≈ 2.28 µM); against Streptococcus pneumoniae, 0.008 µg/mL (≈ 0.0182 µM). For the same compound, the GM-MIC in assay [1] came out at 0.03 µg/mL; in assay [2], 0.07 µg/mL.
On to `Nc1cc(-n2cc(C(=O)O)c(=O)c3cc(F)c(N4CC[C@H](N)C4)c(F)c32)c(F)cc1F`, for which the GM-MIC in assay [1] came to 0.22 µg/mL; in assay [2] it was 0.34 µg/mL.
On to `CCNC1CN(c2c(F)cc3c(=O)c(C(=O)O)cn(-c4cc(N)c(F)cc4F)c3c2Cl)C1`, for which the GM-MIC turned out to be 0.08 µg/mL in assay [1] and 0.12 µg/mL in assay [2].
Consider `NC1CN(c2c(F)cc3c(=O)c(C(=O)O)cn(-c4ccc(F)cc4F)c3c2Cl)C1`, for which the MIC in the assay with Escherichia coli is 32 µg/mL (≈ 75.5 µM); with Staphylococcus aureus, 8 µg/mL (≈ 18.9 µM); against Pseudomonas aeruginosa it was 16 µg/mL (≈ 37.8 µM); with Streptococcus pneumoniae it was 0.03 µg/mL (≈ 0.0708 µM). Further, the GM-MIC turned out to be 0.06 µg/mL in assay [1] and 0.13 µg/mL in assay [2].
As to `CN(C)C1CN(c2c(F)cc3c(=O)c(C(=O)O)cn(-c4cc(N)c(F)cc4F)c3c2Cl)C1`, the GM-MIC is 0.22 µg/mL in assay [1] and 0.12 µg/mL in assay [2].
Turning to `Nc1cc(-n2cc(C(=O)O)c(=O)c3cc(F)c(N4CCNCC4)c(Cl)c32)c(F)cc1F`, the figures for the GM-MIC in assay [1] and in assay [2] were 0.52 µg/mL and 1.61 µg/mL, respectively.
For `Nc1cc(-n2cc(C(=O)O)c(=O)c3cc(F)c(N4CC[C@H](N)C4)nc32)ccc1F`, the GM-MIC turned out to be 0.14 µg/mL in assay [1] and 0.45 µg/mL in assay [2].
Take `Nc1cc(-n2cc(C(=O)O)c(=O)c3cc(F)c(N4CC(N)C4)nc32)c(F)cc1F`: the GM-MIC amounted to 0.15 µg/mL in assay [1] and 0.65 µg/mL in assay [2].
For the compound `Nc1cc(-n2cc(C(=O)O)c(=O)c3cc(F)c(N4CC(N)C4)c(Br)c32)c(F)cc1F`, the GM-MIC in assay [1] came to 0.04 µg/mL; in assay [2], 0.07 µg/mL.
Consider `Nc1cc(-n2cc(C(=O)O)c(=O)c3cc(F)c(N4CC[C@H](N)C4)c(Cl)c32)c(F)cc1F`, for which the GM-MIC came out at 1.21 µg/mL in assay [1] and 1.16 µg/mL in assay [2].
Consider `Nc1cc(-n2cc(C(=O)O)c(=O)c3cc(F)c(N4CC[C@H](N)C4)nc32)c(F)cc1F`, for which the GM-MIC in assay [1] turned out to be 0.1 µg/mL; in assay [2], 0.26 µg/mL.
`CC1(N)CN(c2c(F)cc3c(=O)c(C(=O)O)cn(-c4cc(N)c(F)cc4F)c3c2Cl)C1`: the figures for the GM-MIC in assay [1] and in assay [2] were 0.06 µg/mL and 0.1 µg/mL, respectively.
Take `Nc1cc(-n2cc(C(=O)O)c(=O)c3cc(F)c(N4CC(N)C4)c(F)c32)c(F)cc1F`: the GM-MIC worked out at 0.08 µg/mL in assay [1] and 0.42 µg/mL in assay [2].
For the compound `N[C@@H]1[C@H]2CN(c3nc4c(cc3F)c(=O)c(C(=O)O)cn4-c3ccc(F)cc3F)C[C@@H]12` [TROVAFLOXACIN], the minimal inhibitory concentration (MIC) against Escherichia coli was greater than 128 µg/mL; against Staphylococcus aureus it was 128 µg/mL (≈ 307 µM); against Pseudomonas aeruginosa it was 16 µg/mL (≈ 38.4 µM); in the assay on Streptococcus pneumoniae, 0.25 µg/mL (≈ 0.6 µM). The GM-MIC is 0.3 µg/mL in assay [1] and 0.29 µg/mL in assay [2].

As a reminder, the MIC is the least concentration at which growth counts as inhibited.

The record behind these values is ChEMBL document CHEMBL1136788, “A novel antibacterial 8-chloroquinolone with a distorted orientation of the N1-(5-amino-2,4-difluorophenyl) group” (2003).
